Data as given in ChEMBL document CHEMBL5678806, “NMS-P937, an orally available, specific small-molecule polo-like kinase 1 inhibitor with antitumor activity in solid and hematologic malignancies” (Mol Cancer Ther, 2012).
The source made the active and inactive calls. The rule behind the calls is not given here.

Columns and labels:
[1] = molecular target: Casein kinase I isoform gamma-1 (Homo sapiens) (UniProt Q9HCP0); assay: Inhibition of N-terminal 6His-tagged recombinant human CK1gamma1 (25 to 355 residues) expressed in baculovirus infected Sf21 cells assessed as residual activity at 1 uM relative to control
Chain of Casein kinase I isoform gamma-1 (Homo sapiens) (Q9HCP0 whole entry, looked up, the tested form may be a part, canonical isoform): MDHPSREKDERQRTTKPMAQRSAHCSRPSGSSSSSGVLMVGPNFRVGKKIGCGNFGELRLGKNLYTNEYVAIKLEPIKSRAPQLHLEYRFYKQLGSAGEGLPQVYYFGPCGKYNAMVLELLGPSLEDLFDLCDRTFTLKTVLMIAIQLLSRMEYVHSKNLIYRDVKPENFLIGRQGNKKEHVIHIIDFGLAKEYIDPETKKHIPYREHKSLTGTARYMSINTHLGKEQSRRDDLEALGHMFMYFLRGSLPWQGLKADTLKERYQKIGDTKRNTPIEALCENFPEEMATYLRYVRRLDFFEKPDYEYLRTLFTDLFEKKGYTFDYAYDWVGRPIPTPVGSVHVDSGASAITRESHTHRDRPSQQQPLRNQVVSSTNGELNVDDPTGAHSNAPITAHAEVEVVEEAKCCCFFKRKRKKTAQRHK

[2] = Antiproliferative activity against human GM13705 cells assessed as inhibition of cell growth incubated for 72 hrs by cell-titer glo assay; format: functional, cell-based; details: GM13705, 72 h
In short: (§1)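 Cells seeded at 10,000–30,000/cm² (adherent) or 100,000/mL (nonadherent) in medium with 10% fetal calf serum; after 24 h, treated in duplicate with serial dilutions for 72 h. Viable cell number read by CellTiter-Glo luminescence; IC50 from sigmoidal fit; at least two independent experiments.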

[3] = molecular target: Serine/threonine-protein kinase PLK3 (Homo sapiens) (UniProt Q9H4B4); assay: Inhibition of PLK3 (unknown origin) at 10 micromol/L in presence of [gamma-33P]ATP relative to control; details: dose 10.0 µmol/L
Chain of Serine/threonine-protein kinase PLK3 (Homo sapiens) (Q9H4B4 whole entry, looked up): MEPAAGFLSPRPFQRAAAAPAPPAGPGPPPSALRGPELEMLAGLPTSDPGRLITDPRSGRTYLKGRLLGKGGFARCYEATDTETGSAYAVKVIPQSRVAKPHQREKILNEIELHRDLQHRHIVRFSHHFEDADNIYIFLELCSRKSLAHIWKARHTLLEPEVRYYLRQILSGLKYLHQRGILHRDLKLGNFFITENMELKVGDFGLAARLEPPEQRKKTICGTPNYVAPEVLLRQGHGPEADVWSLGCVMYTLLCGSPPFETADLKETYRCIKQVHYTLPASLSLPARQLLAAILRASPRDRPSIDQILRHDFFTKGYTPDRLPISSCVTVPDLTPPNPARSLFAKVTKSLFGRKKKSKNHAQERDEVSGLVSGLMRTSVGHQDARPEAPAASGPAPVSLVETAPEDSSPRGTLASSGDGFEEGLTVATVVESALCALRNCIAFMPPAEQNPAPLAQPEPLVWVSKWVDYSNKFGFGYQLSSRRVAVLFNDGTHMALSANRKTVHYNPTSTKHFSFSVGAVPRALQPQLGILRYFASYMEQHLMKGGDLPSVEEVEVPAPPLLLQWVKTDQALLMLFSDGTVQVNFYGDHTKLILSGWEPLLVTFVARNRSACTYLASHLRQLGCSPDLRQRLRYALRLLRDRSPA

NCI-H526 = assay: Antiproliferative activity against human NCI-H526 cells assessed as inhibition of cell growth incubated for 72 hrs by cell-titer glo assay; format: functional, cell-based; details: NCI-H526, 72 h
In short: (§2)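 Cells from ATCC or ECACC, kept in supplier-recommended medium with 1% penicillin-streptomycin at 37°C, 5% CO₂. Seeded at 10,000–30,000/cm² (adherent) or 100,000/mL (nonadherent) in medium with 10% fetal calf serum. Dosed after 24 h in duplicate with serial dilutions. Viable cells read by CellTiter-Glo 72 h later. IC50 from sigmoidal fit. At least two independent experiments.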

HDQ-P1 = assay: Antiproliferative activity against human HDQ-P1 cells assessed as inhibition of cell growth incubated for 72 hrs by cell-titer glo assay; format: functional, cell-based; details: HDQ-P1, 72 h
In short: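 Cells seeded at 10,000–30,000/cm² (adherent) in medium with 10% fetal calf serum; after 24 h treated in duplicate with serial dilutions for 72 h. Viable cell number read by CellTiter-Glo luminescence. IC50 from sigmoidal curve fit; at least two independent experiments.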

LS180 = assay: Antiproliferative activity against human LS180 cells assessed as inhibition of cell growth incubated for 72 hrs by cell-titer glo assay; format: functional, cell-based; details: LS180, 72 h; in short: as §1
HCT-116 = assay: Antitumor activity against human HCT-116 cells xenografted in nu/nu mouse assessed as tumor growth inhibition at 60 mg/kg administered for 10 days relative to control; format: functional; details: HCT-116, 240 h, time 10 day, read-out: TGI
MV4-11 = assay: Antiproliferative activity against human MV4-11 cells assessed as inhibition of cell growth incubated for 72 hrs by cell-titer glo assay; format: functional, cell-based; details: MV4-11, 72 h; in short: as §2
[4] = Tmax in Sprague-Dawley rat at 10 mg/kg, po by LC-MS analysis; format: ADME, organism-based; details: in vivo
[5] = molecular target: Death-associated protein kinase 3 (Homo sapiens) (UniProt O43293); assay: Inhibition of N-terminal GST tagged recombinant human ZIPK (1 to 290 residues) expressed in E. coli assessed as residual activity at 1 uM relative to control
[6] = molecular target: Angiopoietin-1 receptor (Homo sapiens) (UniProt Q02763); assay: Inhibition of N-terminal His6-tagged recombinant human Tie2 (771 to end residues) expressed in baculovirus infected Sf21 cells assessed as residual activity at 0.1 uM relative to control
Chain of Angiopoietin-1 receptor (Homo sapiens) (Q02763 whole entry): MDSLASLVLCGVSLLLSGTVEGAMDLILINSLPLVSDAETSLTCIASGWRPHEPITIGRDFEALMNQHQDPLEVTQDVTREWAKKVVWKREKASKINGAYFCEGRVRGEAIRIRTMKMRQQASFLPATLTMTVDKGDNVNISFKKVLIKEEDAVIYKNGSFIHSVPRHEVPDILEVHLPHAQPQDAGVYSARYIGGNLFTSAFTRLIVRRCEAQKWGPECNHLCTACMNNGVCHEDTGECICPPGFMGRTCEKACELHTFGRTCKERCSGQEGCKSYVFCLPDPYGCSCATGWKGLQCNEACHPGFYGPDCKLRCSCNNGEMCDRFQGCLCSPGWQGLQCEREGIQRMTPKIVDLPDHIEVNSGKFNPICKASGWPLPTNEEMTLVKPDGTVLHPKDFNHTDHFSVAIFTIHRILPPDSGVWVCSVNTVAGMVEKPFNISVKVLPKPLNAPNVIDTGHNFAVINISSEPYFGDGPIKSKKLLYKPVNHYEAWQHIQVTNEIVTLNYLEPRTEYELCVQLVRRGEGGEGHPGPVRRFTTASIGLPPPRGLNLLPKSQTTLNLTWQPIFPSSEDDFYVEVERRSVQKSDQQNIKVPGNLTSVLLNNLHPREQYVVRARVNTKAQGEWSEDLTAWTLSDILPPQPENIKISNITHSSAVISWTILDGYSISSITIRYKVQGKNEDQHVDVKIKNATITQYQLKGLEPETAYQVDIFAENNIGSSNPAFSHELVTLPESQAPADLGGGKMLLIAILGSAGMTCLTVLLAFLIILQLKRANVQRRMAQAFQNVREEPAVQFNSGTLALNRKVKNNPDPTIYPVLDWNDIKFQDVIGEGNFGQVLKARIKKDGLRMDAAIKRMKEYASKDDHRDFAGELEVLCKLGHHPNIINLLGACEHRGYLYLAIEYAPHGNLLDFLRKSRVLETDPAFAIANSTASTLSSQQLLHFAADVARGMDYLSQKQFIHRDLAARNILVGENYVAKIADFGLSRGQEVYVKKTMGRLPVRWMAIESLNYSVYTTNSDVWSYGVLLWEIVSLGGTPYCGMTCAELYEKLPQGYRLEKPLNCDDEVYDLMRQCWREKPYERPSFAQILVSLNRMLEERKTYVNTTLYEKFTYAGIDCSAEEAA

1A9/ptx-22 = assay: Antiproliferative activity against human 1A9/ptx-22 cells assessed as inhibition of cell growth incubated for 72 hrs by cell-titer glo assay; format: functional, cell-based; details: 1A9/ptx-22, 72 h
In short: (§3)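 Cells seeded 10,000–30,000/cm² (adherent) or 100,000/mL (suspension) in medium with 10% fetal calf serum; after 24 h treated in duplicate with serial dilutions for 72 h. Viable cells read by CellTiter-Glo luminescence; IC50 from sigmoidal fit; at least two independent experiments.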

[7] = molecular target: Glycogen synthase kinase-3 beta (Homo sapiens, UniProt P49841); assay: Inhibition of GSK3beta (unknown origin) in presence of [gamma-33P]ATP
Chain of Glycogen synthase kinase-3 beta (P49841 whole entry): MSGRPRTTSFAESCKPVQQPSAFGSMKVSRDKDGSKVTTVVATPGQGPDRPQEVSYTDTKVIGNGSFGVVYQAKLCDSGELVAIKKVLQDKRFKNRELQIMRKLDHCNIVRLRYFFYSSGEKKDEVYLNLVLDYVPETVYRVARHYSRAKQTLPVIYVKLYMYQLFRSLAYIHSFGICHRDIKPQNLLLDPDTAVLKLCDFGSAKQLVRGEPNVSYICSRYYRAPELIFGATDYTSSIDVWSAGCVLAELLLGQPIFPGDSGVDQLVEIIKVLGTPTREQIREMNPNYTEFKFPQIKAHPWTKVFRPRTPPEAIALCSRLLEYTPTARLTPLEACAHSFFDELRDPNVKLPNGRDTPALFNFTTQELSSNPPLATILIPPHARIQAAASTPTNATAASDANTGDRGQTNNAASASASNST

[8] = molecular target: Dual specificity mitogen-activated protein kinase kinase 6 (Homo sapiens) (UniProt P52564); assay: Inhibition of N-terminal maltose binding protein-tagged human MKK6 (4 to end residues) expressed in E. coli assessed as residual activity at 0.1 uM relative to control
[9] = Antiproliferative activity against human SUPM2 cells assessed as inhibition of cell growth incubated for 72 hrs by cell-titer glo assay; format: functional, cell-based; details: SUP-M2, 72 h
[10] = Oral bioavailability in nu/nu mouse at 10 mg/kg by LC-MS analysis; format: ADME, organism-based; details: in vivo
NCI-H1650 = assay: Antiproliferative activity against human NCI-H1650 cells assessed as inhibition of cell growth incubated for 72 hrs by cell-titer glo assay; format: functional, cell-based; details: NCI-H1650, 72 h; in short: as §2
[11] = Half-life in nu/nu mouse at 10 mg/kg, po by LC-MS analysis; format: ADME, organism-based; details: in vivo
[12] = molecular target: Insulin receptor-related protein (Homo sapiens) (UniProt P14616); assay: Inhibition of N-terminal 6His-tagged recombinant human IRR (944 to 1266 residues) expressed in baculovirus infected Sf21 cells assessed as residual activity at 1 uM relative to control
Chain of Insulin receptor-related protein (Homo sapiens) (P14616 27-742 limits assumed): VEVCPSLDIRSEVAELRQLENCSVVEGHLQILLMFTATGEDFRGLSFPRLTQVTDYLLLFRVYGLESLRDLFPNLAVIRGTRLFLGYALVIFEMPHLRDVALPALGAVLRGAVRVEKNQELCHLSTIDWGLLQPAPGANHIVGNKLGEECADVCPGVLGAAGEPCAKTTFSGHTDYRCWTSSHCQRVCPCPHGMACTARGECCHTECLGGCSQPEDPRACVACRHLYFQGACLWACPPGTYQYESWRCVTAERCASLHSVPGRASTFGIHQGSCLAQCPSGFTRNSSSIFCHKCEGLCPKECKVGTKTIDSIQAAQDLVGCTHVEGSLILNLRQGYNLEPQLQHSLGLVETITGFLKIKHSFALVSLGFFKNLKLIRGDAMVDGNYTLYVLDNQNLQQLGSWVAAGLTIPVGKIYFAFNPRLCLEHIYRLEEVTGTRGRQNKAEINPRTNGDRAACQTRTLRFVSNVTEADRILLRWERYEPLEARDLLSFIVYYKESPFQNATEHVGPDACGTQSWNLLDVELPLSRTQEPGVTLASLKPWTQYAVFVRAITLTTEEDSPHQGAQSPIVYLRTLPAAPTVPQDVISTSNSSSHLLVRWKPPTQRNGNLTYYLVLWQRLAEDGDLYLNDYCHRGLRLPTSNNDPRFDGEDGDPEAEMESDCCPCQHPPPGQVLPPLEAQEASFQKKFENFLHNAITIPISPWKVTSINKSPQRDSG
Chain of Insulin receptor-related protein (Homo sapiens) (P14616 747-1297 limits assumed): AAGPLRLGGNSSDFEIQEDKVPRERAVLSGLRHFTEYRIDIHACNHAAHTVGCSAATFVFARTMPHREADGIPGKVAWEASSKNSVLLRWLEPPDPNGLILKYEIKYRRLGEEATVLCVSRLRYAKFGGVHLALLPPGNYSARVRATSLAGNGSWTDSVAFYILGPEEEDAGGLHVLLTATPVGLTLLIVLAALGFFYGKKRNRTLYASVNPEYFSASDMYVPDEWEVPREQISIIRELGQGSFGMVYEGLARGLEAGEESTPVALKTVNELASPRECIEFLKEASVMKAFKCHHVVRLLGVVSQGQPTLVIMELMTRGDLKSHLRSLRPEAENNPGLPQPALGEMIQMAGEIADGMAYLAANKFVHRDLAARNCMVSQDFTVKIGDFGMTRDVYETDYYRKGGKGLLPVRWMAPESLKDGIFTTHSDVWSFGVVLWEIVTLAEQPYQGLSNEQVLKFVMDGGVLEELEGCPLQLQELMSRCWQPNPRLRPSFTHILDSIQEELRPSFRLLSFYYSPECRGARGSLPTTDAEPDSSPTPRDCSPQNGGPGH

U-118-MG = assay: Antiproliferative activity against human U-118-MG cells assessed as inhibition of cell growth incubated for 72 hrs by cell-titer glo assay; format: functional, cell-based
[13] = molecular target: Protein kinase C delta type (Homo sapiens) (UniProt Q05655); assay: Inhibition of N-terminal His6-tagged recombinant human PKCdelta (2 to end residues) expressed in Sf21 cells assessed as residual activity at 1 uM relative to control
Chain of Protein kinase C delta type (Homo sapiens) (Q05655 whole entry, looked up): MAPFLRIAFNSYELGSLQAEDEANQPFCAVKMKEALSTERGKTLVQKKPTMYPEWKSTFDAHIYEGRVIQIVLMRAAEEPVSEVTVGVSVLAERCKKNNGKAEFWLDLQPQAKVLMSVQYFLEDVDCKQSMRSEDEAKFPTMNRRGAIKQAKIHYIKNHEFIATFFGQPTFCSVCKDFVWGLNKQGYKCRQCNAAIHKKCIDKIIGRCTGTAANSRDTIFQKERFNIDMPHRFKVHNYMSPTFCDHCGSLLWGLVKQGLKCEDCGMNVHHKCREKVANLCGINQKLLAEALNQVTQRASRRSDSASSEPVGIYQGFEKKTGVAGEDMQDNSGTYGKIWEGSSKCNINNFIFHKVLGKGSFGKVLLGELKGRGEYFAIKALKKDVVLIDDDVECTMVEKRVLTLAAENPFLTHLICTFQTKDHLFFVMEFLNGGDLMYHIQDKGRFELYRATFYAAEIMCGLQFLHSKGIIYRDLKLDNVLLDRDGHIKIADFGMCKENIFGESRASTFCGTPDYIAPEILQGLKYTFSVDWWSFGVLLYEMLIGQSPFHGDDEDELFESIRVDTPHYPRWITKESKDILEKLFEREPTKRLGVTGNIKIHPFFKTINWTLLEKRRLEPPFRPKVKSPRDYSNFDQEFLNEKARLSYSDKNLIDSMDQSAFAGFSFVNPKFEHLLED

CAKI-1 = assay: Antiproliferative activity against human CAKI-1 cells assessed as inhibition of cell growth incubated for 72 hrs by cell-titer glo assay; format: functional, cell-based; details: CAKI-1, 72 h; in short: as §3
[14] = molecular target: Mitogen-activated protein kinase 13 (Homo sapiens) (UniProt O15264); assay: Inhibition of recombinant GST-tagged fusion protein fused to full length human SAPK4 expressed in E. coli assessed as residual activity at 0.1 uM relative to control
Chain of Mitogen-activated protein kinase 13 (Homo sapiens) (O15264 whole entry, the tested form may be a part): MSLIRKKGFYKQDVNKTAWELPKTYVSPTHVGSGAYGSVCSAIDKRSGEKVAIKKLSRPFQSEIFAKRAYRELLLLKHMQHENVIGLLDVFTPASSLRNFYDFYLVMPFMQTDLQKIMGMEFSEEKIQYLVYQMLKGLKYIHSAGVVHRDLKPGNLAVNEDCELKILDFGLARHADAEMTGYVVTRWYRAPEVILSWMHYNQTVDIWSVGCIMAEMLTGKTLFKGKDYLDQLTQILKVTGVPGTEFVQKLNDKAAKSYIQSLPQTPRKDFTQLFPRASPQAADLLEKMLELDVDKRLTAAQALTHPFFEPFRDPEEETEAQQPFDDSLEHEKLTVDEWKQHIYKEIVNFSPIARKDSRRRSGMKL

HT-29 = assay: Antiproliferative activity against human HT-29 cells assessed as inhibition of colony formation at <= 8 nmol/L incubated for 72 hrs and measured after 18 days by crystal violet staining based analysis; format: functional, cell-based
In short: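 HT29 colon adenocarcinoma cells exposed to a range of concentrations for 72 h, then compound removed and cells replated and grown 18 days in compound-free medium; colony formation scored.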

[15] = AUC in Sprague-Dawley rat at 10 mg/kg, po by LC-MS analysis; format: ADME, organism-based; details: in vivo
A2780 = assay: Induction of cell cycle arrest in human A2780 cells assessed as accumulation of cells in G2/M phase by measuring Histone H3 phosphorylation on Ser10 incubated for 24 hrs by Western blotting analysis; format: functional, cell-based; details: dose 0.02-0.2 µmol/L
In short: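 A2780 ovarian carcinoma cells treated 24 h with a range of concentrations, with DMSO and nocodazole controls. 20 µg protein extract separated by SDS-PAGE and immunoblotted with chemiluminescent detection. Probed for total and phospho-Thr210 PLK1, phospho-Ser10 histone H3, phospho-Thr199 NPM and phospho-Tyr15 CDK1. Total NPM, tubulin and total CDK1 served as loading controls.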

CN1CCN(c2ccc(OC(F)(F)F)c(Nc3ncc4c(n3)-c3c(c(C(N)=O)nn3CCO)CC4)c2)CC1 [ONVANSERTIB]
Activity [1]: 60% | IC50 [2]: 162 nM | inhibition [3]: 40.2% | IC50 (NCI-H526): 31 nM | IC50 (HDQ-P1): 51 nM | IC50 (LS180): 192 nM | inhibition in vivo at 60 mg/kg (HCT-116): 89% | IC50 (MV4-11): 58 nM | Tmax [4]: 3 h | Activity [5]: 87% | Activity [6]: 113% | IC50 (1A9/ptx-22): 65 nM | IC50 [7]: > 10000 nM | Activity [8]: 131% | IC50 [9]: 43 nM | bioavailability [10]: 24% | IC50 (NCI-H1650): 2420 nM | half-life [11]: 1.6 h | Activity [12]: 114% | IC50 (U-118-MG): 220 nM | Activity [13]: 93% | IC50 (CAKI-1): 515 nM | Activity [14]: 113% | Activity (HT-29): Active | AUC [15]: 46.4 µM·h | Activity (A2780): Dose-Dependent Effect
